PKA-R2B activ: activates the human PKA-R2B holoenzyme complex. PKA-R2B holoenzyme dissociation, Cy5-IP20 fluorescence polarization; R2B truncated from residue 108, S112A mutant; 0% DMSO only, 100% 113 µM cGMP. activation, % at 11.4 µM. hit rate 0.079% among 340,000;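 active means activation above a cutoff set at the mean over all compounds plus 3 SD, cut at about 18% in these data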;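 further: higher means more holoenzyme dissociation and a rise in polarization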
Rin1-Abl PPI inh: human Rin1-Abl interaction inhibition; P00519+Q13671; TR-FRET Rin1/Abl binding, biochemical; inhibition, % at 7.35 µM; hit rate 0.4% among 360,000; AID 588664; in the data active means inhibition above about 5%, passing the limit was not always enough
Cardio protect: modulators protecting cardiomyocytes from myocardial damage; H9c2 cardiomyocytes, H2O2 injury protection, ATPLite, 2 h; protection from H2O2 cell death, % at 20 µM; hit rate 0.63% among 360,000; AID 588492;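 active means compounds giving at least 50% protection of heart cells from peroxide-induced death in the single-dose screen, raw or plate-pattern-corrected value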
TbMetRS inhib: blocks T. brucei methionyl-tRNA synthetase activity. inhibition, % at 11.9 µM. hit rate 0.4% among 360,000. purified T. brucei MetRS, ATP depletion, Kinase-Glo luminescence;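 active means inhibition above a per-plate cutoff of the control wells' mean inhibition plus 3 SD, cut at about 5.5% in these data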
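Dosing: 11.9 µM compound single dose, 0.9% DMSO; Assay system: purified T. brucei MetRS enzyme; Measured by: Kinase-Glo luciferase luminescence reporting remaining unconsumed ATP; Schedule: 15 min plus 2 h at 25 °C.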
PKA-R1A activ: activators of PKA-R1A complex; PKA-R1A dissociation, Cy5-IP20 fluorescence polarization; scaled: DMSO 0%, 113 µM cGMP 100%; activation, % at 11.4 µM; hit rate 0.083% among 340,000;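 active means percent activation above the mean of all tested compounds plus 3 SD, cut at about 19% in these data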;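 further: higher means more PKAc released from R1A so a rise in polarization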
Tb MetRS conf: Trypanosoma brucei MetRS inhibition confirmed; hit rate 93% among 1,400; AID 624412; inhibition, % at 11.9 µM; shares compounds with TbMetRS inhib; T. brucei MetRS enzyme, luminescence (ATP depletion); in the data active means inhibition above about 7%
Jurkat tox: kills Jurkat cells in T. brucei MetRS counterscreen; shares compounds with TbMetRS inhib; Jurkat cells viability, ATP luminescence; inhibition, % at 8.3 µM; hit rate 12% among 1,400; AID 624413; in the data active means inhibition above about 15%
Tb MetRS inh FP: inhibits T. brucei methionyl tRNA synthetase in orthogonal FP test. shares compounds with TbMetRS inhib. purified T. brucei MetRS, fluorescence polarization. inhibition, % at 11.9 µM. hit rate 44% among 1,400. AID 651607; in the data active means inhibition above about 17%
Large screens that a line does not name were inactive (follow-up assays come after a bar, where shown). An excerpt weighted towards active compounds, which were near 1.5% of everything screened.

O=C(Nc1cccnc1)c1ccc(COc2cc(Cl)ccc2Cl)o1	TbMetRS inhib 6.8 | Tb MetRS conf 15 | Jurkat tox inactive | Tb MetRS inh FP 18
Cc1ccc(SCc2nc3ccccc3n2CC(=O)Nc2ccccc2)cc1	none
Cc1ccc2c(c1)S(=O)(=O)N(C)C(c1ccccc1)=C2	none
CN(C)C(CNc1ncnc2sccc12)c1ccccc1 (stereo unspecified)	TbMetRS inhib 8.0 | Tb MetRS conf inactive | Jurkat tox inactive | Tb MetRS inh FP inactive
CCCOc1ccc(C2=CSC3=NCCN23)cc1[N+](=O)[O-]	none
COc1cc(/C=C2\CCC(C3CCCC3)C2=O)ccc1OC(C)C (stereo unspecified)	none
c1cncc(CN=C2Nc3ccccc3CS2)c1	TbMetRS inhib 8.6 (no result: PKA-R2B activ, PKA-R1A activ) | Tb MetRS conf 17 | Jurkat tox inactive | Tb MetRS inh FP inactive
Cc1ccc(SCc2nc3ccccc3n2CC(=O)Nc2ccc(Cl)cc2)cc1	TbMetRS inhib 17 | Tb MetRS conf 22 | Jurkat tox inactive | Tb MetRS inh FP 89
Cc1ccc2[nH]c3c(NCCN4CCOCC4)ncnc3c2c1	TbMetRS inhib 11 | Tb MetRS conf 22 | Jurkat tox inactive | Tb MetRS inh FP inactive
CCOC(=O)C1(C)CCN1C(=O)c1ccco1 (stereo unspecified)	none (no result: PKA-R2B activ, PKA-R1A activ)
Cc1onc(-c2c(Cl)cccc2Cl)c1COC(=O)c1ccc(Cl)cc1	none
Nc1nc2ccccc2n1CCOc1ccc(Cl)cc1	TbMetRS inhib 25.8 | Tb MetRS conf 45.2 | Jurkat tox inactive | Tb MetRS inh FP 22.0
CC(C)(C)OC(=O)CNC(=O)c1[nH]cnc1C(=O)NC1CCN(C(=O)OC(C)(C)C)CC1	none (no result: Rin1-Abl PPI inh, Cardio protect, TbMetRS inhib)
COc1ccccc1CC(Cc1nc2ccccc2[nH]1)c1nc2ccccc2[nH]1 (stereo unspecified)	TbMetRS inhib 5.7 | Tb MetRS conf 11 | Jurkat tox inactive | Tb MetRS inh FP inactive
Cc1cc(=O)c2ccccc2[nH]1	none
O=C(CSCC(=O)NN=Cc1ccccc1O)NN=Cc1ccccc1O	none
N#C/C(=C\c1ccc2c(c1)OCO2)C(N)=S	none (no result: PKA-R2B activ, PKA-R1A activ)
O=C(NCc1ccc2c(c1)OCO2)C1CC(=O)N(c2ccc(Cl)cc2)C1 (stereo unspecified)	TbMetRS inhib 8.9 | Tb MetRS conf 16.4 | Jurkat tox inactive | Tb MetRS inh FP inactive
O=C(O)c1cccc(-n2c(O)c(C=C3N=c4ccccc4=N3)sc2=S)c1	TbMetRS inhib 18 | Tb MetRS conf 41 | Jurkat tox inactive | Tb MetRS inh FP inactive
COc1ccc(OC)c(-n2c(SCC(=O)NCc3ccco3)nnc2-c2c[nH]c3ccccc23)c1	TbMetRS inhib 9.5 | Tb MetRS conf 21.5 | Jurkat tox inactive | Tb MetRS inh FP inactive
CCN1CCCC1CNc1ncnc2c1[nH]c1ccc(Cl)cc12 (stereo unspecified)	TbMetRS inhib 38 | Tb MetRS conf 59 | Jurkat tox inactive | Tb MetRS inh FP 36
N#C/C(=C/c1ccc(O)c(O)c1)C(=O)NCc1ccc(Cl)cc1	Cardio protect 65, TbMetRS inhib 15 | Tb MetRS conf 36 | Jurkat tox 17 | Tb MetRS inh FP inactive
COc1ccc(S(N)(=O)=O)cc1C(=O)OCC(=O)N1c2ccccc2NC(=O)C1(C)C	none
Oc1ccc(C=Nc2ccc(N3CCOCC3)cc2)c(O)c1	none
COc1cccc(-n2c(SC)nnc2-c2c[nH]c3ccccc23)c1	TbMetRS inhib 12.5 | Tb MetRS conf 22.1 | Jurkat tox inactive | Tb MetRS inh FP inactive

Source: PubChem BioAssay (several laboratories)
